Data: ChEMBL document CHEMBL3414529, “Discovery and optimization of novel dual dithiocarbamates as potent anticancer agents” (Eur J Med Chem, 2015)
Values belong to the molecule of their own block, whether it stands above or below them.

Legend:
[1] = Antiproliferative activity against human H460 cells assessed as inhibition of cell growth after 72 hrs by MTT method; format: functional, cell-based; settings: NCI-H460, 72 h
Method in brief: (§1)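 Tumor cells seeded in 100 µL suspension, 24 h preincubation at 37 °C, 5% CO2. Serial dilutions of compound then added for 72 h; DMSO controls at 0.5% final. Surviving cells quantified by MTT, OD read at 492/620 nm. IC50 is the concentration giving 50% growth inhibition, taken from dose-response curves of a triplicate experiment.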

[2] = Antiproliferative activity against human LO2 cells assessed as inhibition of cell growth after 72 hrs by Alamar Blue method; format: cell-based; settings: L02, 72 h
Method in brief: (§2)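 Non-tumor cells seeded at 3.5 × 10³ cells/mL, 100 µL each, preincubated 24 h at 37 °C, 5% CO2. Serial dilutions then added for 72 h; DMSO controls at 0.5% final. Surviving cells measured by Alamar Blue, OD read at 492/620 nm. IC50 from a triplicate experiment.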

SW480 = assay: Antiproliferative activity against human SW480 cells assessed as inhibition of cell growth after 72 hrs by MTT method; format: functional, cell-based; settings: SW480, 72 h; method in brief: as §1
A-375 = assay: Antiproliferative activity against human A375 cells assessed as inhibition of cell growth after 72 hrs by MTT method; format: functional, cell-based; settings: A-375, 72 h; method in brief: as §1
[3] = Antiproliferative activity against human PC3 cells assessed as inhibition of cell growth after 72 hrs by MTT method; format: functional, cell-based; settings: PC-3, 72 h; method in brief: as §1
HepG2 = assay: Antiproliferative activity against human HepG2 cells assessed as inhibition of cell growth after 72 hrs by MTT method; format: functional, cell-based; settings: HepG2, 72 h; method in brief: as §1
MCF7 = assay: Antiproliferative activity against human MCF7 cells assessed as inhibition of cell growth after 72 hrs by MTT method; format: functional, cell-based; settings: MCF7, 72 h; method in brief: as §1
NCI-H522 = assay: Antiproliferative activity against human NCI-H522 cells assessed as inhibition of cell growth after 72 hrs by MTT method; format: functional, cell-based; settings: NCI-H522, 72 h; method in brief: as §1
[4] = Antiproliferative activity against human H1299 cells assessed as inhibition of cell growth after 72 hrs by MTT method; format: functional, cell-based; settings: NCI-H1299, 72 h; method in brief: as §1
MDA-MB-453 = assay: Antiproliferative activity against human MDA-MB-453 cells assessed as inhibition of cell growth after 72 hrs by MTT method; format: functional, cell-based; settings: MDA-MB-453, 72 h; method in brief: as §1
HEK293 = assay: Antiproliferative activity against human HEK293 cells assessed as inhibition of cell growth after 72 hrs by Alamar Blue method; format: cell-based; settings: HEK293, 72 h; method in brief: as §2
[5] = Antiproliferative activity against human COLO205 cells assessed as inhibition of cell growth after 72 hrs by MTT method; format: functional, cell-based; settings: COLO 205, 72 h; method in brief: as §1

SMILES: CN(Cc1cccnc1)C(=S)SCC(CSC(=S)N(C)Cc1cccnc1)C(=O)c1cnc2ccccc2c1
- IC50 [1]: 1 µM

SMILES: CN(C)C(=S)SCC(CSC(=S)N(C)C)C(=O)c1ccc2c(c1)ncn2-c1ccccc1
- IC50 [1]: 2.2 µM

SMILES: CN(C)C(=S)SCC(CSC(=S)N(C)C)C(=O)c1ccc(OCc2ccccc2)cc1
- IC50 [1]: 9.77 µM

SMILES: O=C(c1cnc2ccccc2c1)C(CSC(=S)N1CCCCC1)CSC(=S)N1CCCCC1
- IC50 [1]: 4.65 µM

SMILES: COc1ccccc1C(=O)C(CSC(=S)N(C)C)CSC(=S)N(C)C
- IC50 [1]: 0.81 µM

SMILES: CN(C)C(=S)SCC(CSC(=S)N(C)C)C(=O)c1cccnc1
- IC50 [1]: 0.87 µM

SMILES: O=C(c1cnc2ccccc2c1)C(CSC(=S)N1CCSCC1)CSC(=S)N1CCSCC1
- IC50 [1]: 125 µM

SMILES: CN1CCN(C(=S)SCC(CSC(=S)N2CCN(C)CC2)C(=O)c2cnc3ccccc3c2)CC1
- IC50 [1]: 2.51 µM

SMILES: CN(C)C(=S)SCC(CSC(=S)N(C)C)C(=O)c1c(-c2ccccc2)nn2ccccc12
- IC50 [1]: 4.09 µM

SMILES: CN(C)C(=S)SCC(CSC(=S)N(C)C)C(=O)c1ccc(F)cc1
- IC50 [1]: 1.21 µM

SMILES: CN(C)C(=S)SCC(CSC(=S)N(C)C)C(=O)c1csc2ccccc12
- IC50 [1]: 0.85 µM

SMILES: CN(C)C(=S)SCC(CSC(=S)N(C)C)C(=O)c1ccc[nH]1
- IC50 [1]: 97.3 µM

SMILES: Cc1nc2ccccn2c1C(=O)C(CSC(=S)N(C)C)CSC(=S)N(C)C
- IC50 [1]: 151 µM

SMILES: CCN(CC)C(=S)SCC(CSC(=S)N(CC)CC)C(=O)c1cnc2ccccc2c1
- IC50 [1]: 5.16 µM

SMILES: CN(C)C(=S)SCC(CSC(=S)N(C)C)C(=O)c1c(-c2ccccc2)nn2ncccc12
- IC50 [1]: 58.2 µM

SMILES: CC(=O)C(CSC(=S)N(C)C)CSC(=S)N(C)C
- IC50 [1]: 0.89 µM

SMILES: CN(C)C(=S)SCC(CSC(=S)N(C)C)C(=O)c1ccccc1F
- IC50 [1]: 0.92 µM

- IC50 (SW480): 6.35 µM
- IC50 (A-375): 0.439 µM
- IC50 (HepG2): 0.054 µM
- IC50 (MCF7): 0.023 µM
- IC50 (NCI-H522): 0.139 µM
- IC50 (MDA-MB-453): 0.162 µM
SMILES: CN(C)C(=S)SCC(CSC(=S)N(C)C)C(=O)c1cnc2ccccc2c1
- IC50 [2]: 13.1 µM
- IC50 [3]: 0.431 µM
- IC50 [4]: 0.622 µM
- IC50 [1]: 0.476 µM
- IC50 (HEK293): 10.8 µM
- IC50 [5]: 0.325 µM

SMILES: CN(C)C(=S)SCC(CSC(=S)N(C)C)C(=O)c1ccc(O)cc1
- IC50 [1]: 30 µM

SMILES: O=C(c1cnc2ccccc2c1)C(CSC(=S)N1CCCC1)CSC(=S)N1CCCC1
- IC50 [1]: 0.79 µM

SMILES: CN(C)C(=S)SCC(CSC(=S)N(C)C)C(=O)c1cnc2ccccn12
- IC50 [1]: 13 µM

SMILES: CN(C)C(=S)SCC(CSC(=S)N(C)C)C(=O)c1nccs1
- IC50 [1]: 0.84 µM

SMILES: CN(C)C(=S)SCC(CSC(=S)N(C)C)C(=O)c1ccccc1
- IC50 [1]: 1.93 µM

SMILES: COc1cccc(C(=O)C(CSC(=S)N(C)C)CSC(=S)N(C)C)c1
- IC50 [1]: 1.24 µM

SMILES: CN(C)C(=S)SCC(CSC(=S)N(C)C)C(=O)c1cnn2ccccc12
- IC50 [1]: 31.5 µM

SMILES: O=C(c1cnc2ccccc2c1)C(CSC(=S)N1CCOCC1)CSC(=S)N1CCOCC1
- IC50 [1]: 0.58 µM

SMILES: CN(C)C(=S)SCC(CSC(=S)N(C)C)C(=O)c1cnn2ncccc12
- IC50 [1]: 4.55 µM

SMILES: CN(C)C(=S)SCC(CSC(=S)N(C)C)C(=O)c1cc2ccccc2oc1=O
- IC50 [1]: 0.66 µM
